Screening data from PubChem.
In the library only some 4.1% were active in any assay of this set; here they are far more common.
STAT1 act: increases IFN-gamma driven STAT1 reporter signal; NIH 3T3 STAT1-luciferase reporter, luminescence; 100% = IFN-gamma alone, no compound; activation (% of control), % at 5.5 µM; 200,000 tested, 2.6% active;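 active means activation above the screen-wide mean activation plus 3 SD, cut at about 130% in these data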;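 further: raw ratio to IFN-gamma control signal so 100% means no change and 0% no light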
NF-kB expr up: NF-kB expression increase, human neuronal cells. NF-kB reporter expression; hits give high values. fold change at 12.5 µM. 190,000 tested, 1.6% active. AID 1239; in the data active means fold change above about 3.3
APP 5'UTR act: activates APP 5'UTR luciferase reporter | SH-SY5Y APP 5'UTR luciferase reporter, luminescence; zero percent = DMSO vehicle wells | activation, % at 2 µM | 190,000 tested, 1% active | AID 1276;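 active means activation above a set limit, based on mean plus 3 SD of controls, cut at about 140% in these data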
FLuc stim CS: firefly luciferase counter-screen for stimulation assays. P08659. ATPlite luciferase biochemical, luminescence, 10 min; 0 = ATP-free wells, 1 = DMSO control. activation factor at 10 µM. 200,000 tested, under 10 active;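 active means luciferase activation factor, scaled between plate controls, of at least 2 with compound at 10 µM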
Target sequence (P08659 whole entry, looked up): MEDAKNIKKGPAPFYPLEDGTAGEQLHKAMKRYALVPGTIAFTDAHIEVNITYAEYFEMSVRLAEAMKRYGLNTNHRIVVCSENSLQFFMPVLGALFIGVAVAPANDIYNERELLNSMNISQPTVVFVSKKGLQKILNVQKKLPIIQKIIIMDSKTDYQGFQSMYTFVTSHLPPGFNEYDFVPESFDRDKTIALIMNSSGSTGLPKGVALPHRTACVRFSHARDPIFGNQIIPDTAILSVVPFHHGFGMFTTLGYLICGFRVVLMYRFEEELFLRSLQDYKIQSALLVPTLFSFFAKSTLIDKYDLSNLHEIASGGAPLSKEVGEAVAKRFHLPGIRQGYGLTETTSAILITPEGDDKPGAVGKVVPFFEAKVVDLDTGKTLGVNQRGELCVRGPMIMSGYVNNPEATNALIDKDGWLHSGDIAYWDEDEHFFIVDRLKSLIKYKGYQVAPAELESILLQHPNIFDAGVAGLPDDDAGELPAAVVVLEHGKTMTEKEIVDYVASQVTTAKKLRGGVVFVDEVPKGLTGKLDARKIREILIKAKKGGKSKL
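Material: luciferase plus luciferin reagent, cell-free. Medium: PBS buffer for ATP. Also added: ATP substrate, dispensed from a 10.24 µM working solution in PBS. Doses: test compounds dosed from 2 mM stocks in 100% DMSO. Incubation: 10 min post-reagent at room temperature. Technique: light output (luminescence). Read-out basis: luminescence gain marking luciferase activators.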
FLuc inh counter: Photinus pyralis luciferase inhibition counter-screen; ATPLite firefly luciferase biochemical luminescence, 10 min; inhibition, % at 10 µM; 200,000 tested, 1.5% active; AID 1006;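 active means inhibition above about 50% when tested at 10 µM, limit read from the data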
STAT1 activ conf: STAT1 activation, confirmation assay; shares compounds with STAT1 act; NIH 3T3 STAT1-luciferase reporter, IFN-gamma potentiation, luminescence; 100% = IFN-gamma EC80 alone, no compound; activation (% of control), % at 5.7 µM; 1,200 tested, 97% active;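 active means activation above a set limit carried over from the earlier primary STAT1 screen, cut at about 140% in these data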;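 further: simple ratio to median IFN-gamma plus DMSO wells so 0% means no light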
NFkB act: activates NF-kappaB, counter-screen to STAT1 activators; shares compounds with STAT1 act; HEK293T NF-kB luciferase reporter, TNF-alpha stimulated, luminescence; 100% = TNF-alpha with vehicle only; activation (% of control), % at 5.7 µM; 1,200 tested, 43% active;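 active means activation above the mean of solvent-only control wells plus 3 SD, set per campaign, cut at about 130% in these data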;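 further: TNF-alpha given at a submaximal dose yielding about 80% of full reporter signal; values are well signal over median control so 100% means no change and 0% no light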
STAT3 act 2: human STAT3 activation in STAT1 activator counter-screen; shares compounds with STAT1 act; U3A cells STAT3-luciferase reporter, IL-6, luminescence; cells lack STAT1; 100 = IL-6 alone, no compound effect; activation (% of control), % at 5.7 µM; 1,200 tested, 46% active; AID 1316;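 active means activation above the solvent-only control well mean plus 3 SD, set per plate batch, cut at about 110% in these data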;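 further: 0% = no luminescence and 100% = median IL-6 plus DMSO wells; higher means more STAT3 reporter activation so hits are non-selective activators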
The depositor's hits bear a star; . = no result given.

SMILES	STAT1 act	NF-kB expr up	APP 5'UTR act	FLuc stim CS	FLuc inh counter	STAT1 activ conf	NFkB act	STAT3 act 2
Cn1c(SCn2nnc3ccccc3c2=O)nc2ccccc2c1=O	91	0.97	-2	1	-4	.	.	.
N#CCCN(Cc1cccnc1)C(=S)NCc1ccco1	94	1.4	-20	1	0	.	.	.
COc1ccc(NC(=O)c2ccc(OC(F)F)cc2)cc1Cl	166*	4.4*	104	0.5	52*	181*	129	103
COc1cccc(C(=O)Nc2c(F)cccc2F)c1	94	1.2	-2	1.1	-8	.	.	.
Cc1nn(C)c(C)c1CNC(=O)c1cnn2c1NC(c1ccccc1)CC2C(F)(F)F (stereo unspecified)	96	1.3	15	1	-4	.	.	.
O=C(COC(=O)c1ccccc1NC(=O)C1CC1)c1ccc2c(c1)OCCO2	159*	0.59	38	0.3	72*	170*	105	101
COCCn1c(C)cc(C(=O)CSc2nc3ccccc3c(=O)n2Cc2ccco2)c1C	152*	0.85	181*	1	2	236*	149*	127*
O=c1c(Cc2c(F)cccc2Cl)c(O)ccn1Cc1ccc(F)cc1	104	1.1	-20	1.1	-6	.	.	.
CCOC(=O)c1oc2ccccc2c1NC(=O)CN1CCN(C)CC1	102	0.65	-2	1.1	-7	.	.	.
O=C(O)c1cn(Cc2cccnc2)c(=O)c2ccccc12	91	0.98	9	1.1	-5	.	.	.
CC(=O)c1ccc(NC(=O)c2cnn3ccccc23)cc1	23	3.1	105	0.6	42	.	.	.
CCCc1cc(C(=O)Nc2sc(C)c(CC)c2C#N)no1	106	1.5	18	1	-3	.	.	.
CC(=O)c1ccc(NC(=O)/C(Cl)=C/c2ccccc2)cc1	154*	6.4*	168*	0.7	29	200*	127	115*
CC(=O)c1ccc(NC(=O)c2cccs2)cc1	127	2.5	74	0.7	30	.	.	.
NNC(=O)c1ccc2nc(-c3ccc(Br)cc3)cn2c1	162*	1.8	57	0.8	25	208*	132	115*
Cc1ccc(Nc2nc3ccccc3s2)cc1	192*	1.3	115	0.5	50	259*	137*	108
Nn1c(SCC(=O)NC(=O)Nc2ccc3c(c2)OCCO3)nnc1C1CC1	109	2.1	14	0.7	31	.	.	.
O=C(Cc1ccccc1)N/N=C/c1ccc2cccc(O)c2n1	110	1.5	12	0.9	9	.	.	.
COc1ccc2nc(NC(=O)/C=C/c3ccc4c(c3)OCO4)sc2c1	91	1.2	-7	1	-1	.	.	.
COc1ccc(Nc2nc(-c3cccs3)cs2)c(OC)c1	164*	7*	59	1	2	216*	139*	118*
Cc1cccn2cc(CNC(=O)CC3CCCC3)nc12	98	1.2	10	1	-4	.	.	.
COc1ccc(C(=O)Nc2ccc(SC(F)F)cc2)cc1	164*	3.1	164*	0.8	19	182*	141*	89
N#Cc1c(N)oc(-c2ccco2)c1-c1ccco1	94	0.69	-8	1	-5	.	.	.
CCOc1ccccc1-c1nc(-c2ccc(C)nc2OC)no1	153*	2.2	80	0.8	16	167*	133	114*
NC(=O)C1(N2CCCCC2)CCN(c2ccc3nnc(-c4ccccc4)n3n2)CC1	104	0.78	-3	1.1	-8	.	.	.
SMILES	STAT1 act	NF-kB expr up	APP 5'UTR act	FLuc stim CS	FLuc inh counter	STAT1 activ conf	NFkB act	STAT3 act 2
CCc1ccc(NC(=O)c2cnn(-c3ccccc3)c2C2CCNCC2)cc1	107	0.82	13	1	-1	.	.	.
Cc1ccc(/C=C(\C#N)c2nc3ccccc3[nH]2)s1	162*	6.1*	215*	0.5	47	222*	137*	101
Cc1csc(NC(=O)C2COc3ccccc3O2)n1 (stereo unspecified)	160*	2.8	149*	0.5	48	198*	105	78
COc1cc(/C=N/NC(=O)CN2CCCCC2)ccc1OCc1ccc(Br)cc1	176*	4.5*	134	1	-2	178*	136*	119*
Oc1ccc(N=Nc2n[nH]c(-c3ccccc3)n2)cc1	172*	6.3*	146*	0.4	59*	185*	122	105
COc1ccc(OCCSc2nnnn2C2CCCCC2)cc1	105	1.6	13	1	0	.	.	.
Cc1cccc2nc(Cn3c(=O)n(CCCC(=O)NCc4ccco4)c(=O)c4ccccc43)cc(=O)n12	99	0.74	-7	1	0	.	.	.
Nc1nc(-c2ccccc2)nc2sc3c(c12)CCCC3	191*	11*	180*	0.1	85*	249*	136*	139*
Cc1ccc(Nc2ncc3c(n2)CC(C)(C)CC3=O)cc1	179*	5.2*	158*	0.5	46	194*	139*	119*
O=C(Nc1ccc(-c2noc(-c3cccs3)n2)cc1)c1cccnc1	157*	3.8*	110	1	4	197*	136*	109
Fc1ccc(Nc2nc(-c3ccncc3)nc3ccccc23)cc1	93	1	-10	1.1	-6	.	.	.
CCSc1nnc2nc3[nH]c4c(C)cccc4c3nn12	151*	2	84	1	-4	149*	119	123*
COc1cc(NC(=S)NCCCN2CCOCC2)cc(OC)c1OC	97	1.3	3	1.1	-5	.	.	.
c1ccc2c(c1)oc1c(Nc3ccc4c(c3)OCCO4)ncnc12	180*	5*	164*	0.7	28	260*	141*	114*
CN(C)c1ccc(/C=N/N2C(=N)N(c3ccccc3)C(=S)C2=Nc2ccccc2)cc1	163*	.	180*	.	.	185*	134*	113*
O=C(Nc1nc2ccccc2[nH]1)c1cccc([N+](=O)[O-])c1	156*	.	113	0.8	22	169*	125	120*
Cc1ccsc1/C=N\NC(=O)c1cc(C(C)(C)C)[nH]n1	156*	2.2	85	0.8	20	171*	129	117*
CCOC(=O)c1[nH]c(C)c(C(=O)NCCC2=CCCCC2)c1C	122	1.5	30	1	-2	.	.	.
